Measured values: ChEMBL document CHEMBL3108771, “Crystal Structures of PI3Kα Complexed with PI103 and Its Derivatives: New Directions for Inhibitors Design” (ACS Med Chem Lett, 2014)

Assays:
[1] = target: T1, Phosphatidylinositol 4,5-bisphosphate 3-kinase catalytic subunit alpha isoform (Homo sapiens, UniProt P42336); assay: Inhibition of N-terminal His-6-tagged full length human PI3Kalpha expressed in baculovirus-infected sf9 cells after 30 mins by TR-FRET assay
Outline: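 IC50 is the mean of at least three independent experiments, each run in duplicate. Typical variation was below 20%.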

[2] = target: Phosphatidylinositol 4,5-bisphosphate 3-kinase catalytic subunit alpha isoform (Homo sapiens, UniProt P42336, Y836A); assay: Inhibition of GST-tagged full length human PI3Kalpha Y836A mutant expressed in baculovirus-infected sf9 cells after 30 mins by TR-FRET assay
Outline: (§1)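 Each mutant PI3Kα was expressed and purified in-house. IC50 is the mean of at least three independent experiments, each run in duplicate.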

[3] = target: Phosphatidylinositol 4,5-bisphosphate 3-kinase catalytic subunit alpha isoform (Homo sapiens, UniProt P42336, M772A); assay: Inhibition of GST-tagged full length human PI3Kalpha M772A mutant expressed in baculovirus-infected sf9 cells after 30 mins by TR-FRET assay; outline: as §1
[4] = target: Phosphatidylinositol 4,5-bisphosphate 3-kinase catalytic subunit alpha isoform (Homo sapiens, UniProt P42336, D810A); assay: Inhibition of GST-tagged full length human PI3Kalpha D810A mutant expressed in baculovirus-infected sf9 cells after 30 mins by TR-FRET assay; outline: as §1
[5] = test system: Phosphatidylinositol 4,5-bisphosphate 3-kinase catalytic subunit alpha isoform (Homo sapiens), P42336 [D810A]; assay: Ratio of PI103 IC50 to compound IC50 for full length human PI3Kalpha D810A mutant
Outline: (§2)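 Inhibitor IC50s were determined against wild-type PI3Kα and the M772A, D810A and Y836A mutants. The mutants were expressed and purified in-house. […] Fold change is the PI103 IC50 divided by the compound IC50 on the same enzyme form.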

[6] = target: T1, Phosphatidylinositol 4,5-bisphosphate 3-kinase catalytic subunit alpha isoform; assay: Ratio of PI103 IC50 to compound IC50 for full length human PI3Kalpha; outline: as §2
[7] = test system: Phosphatidylinositol 4,5-bisphosphate 3-kinase catalytic subunit alpha isoform (Homo sapiens), P42336 [Y836A]; assay: Ratio of PI103 IC50 to compound IC50 for full length human PI3Kalpha Y836A mutant; outline: as §2
[8] = test system: Phosphatidylinositol 4,5-bisphosphate 3-kinase catalytic subunit alpha isoform (Homo sapiens), P42336 [M772A]; assay: Ratio of PI103 IC50 to compound IC50 for full length human PI3Kalpha M772A mutant; outline: as §2
Phosphatidylinositol 4,5-bisphosphate 3-kinase catalytic subunit alpha isoform (Homo sapiens), P42336 [M772A], sequence (P42336 whole entry M772A, canonical isoform): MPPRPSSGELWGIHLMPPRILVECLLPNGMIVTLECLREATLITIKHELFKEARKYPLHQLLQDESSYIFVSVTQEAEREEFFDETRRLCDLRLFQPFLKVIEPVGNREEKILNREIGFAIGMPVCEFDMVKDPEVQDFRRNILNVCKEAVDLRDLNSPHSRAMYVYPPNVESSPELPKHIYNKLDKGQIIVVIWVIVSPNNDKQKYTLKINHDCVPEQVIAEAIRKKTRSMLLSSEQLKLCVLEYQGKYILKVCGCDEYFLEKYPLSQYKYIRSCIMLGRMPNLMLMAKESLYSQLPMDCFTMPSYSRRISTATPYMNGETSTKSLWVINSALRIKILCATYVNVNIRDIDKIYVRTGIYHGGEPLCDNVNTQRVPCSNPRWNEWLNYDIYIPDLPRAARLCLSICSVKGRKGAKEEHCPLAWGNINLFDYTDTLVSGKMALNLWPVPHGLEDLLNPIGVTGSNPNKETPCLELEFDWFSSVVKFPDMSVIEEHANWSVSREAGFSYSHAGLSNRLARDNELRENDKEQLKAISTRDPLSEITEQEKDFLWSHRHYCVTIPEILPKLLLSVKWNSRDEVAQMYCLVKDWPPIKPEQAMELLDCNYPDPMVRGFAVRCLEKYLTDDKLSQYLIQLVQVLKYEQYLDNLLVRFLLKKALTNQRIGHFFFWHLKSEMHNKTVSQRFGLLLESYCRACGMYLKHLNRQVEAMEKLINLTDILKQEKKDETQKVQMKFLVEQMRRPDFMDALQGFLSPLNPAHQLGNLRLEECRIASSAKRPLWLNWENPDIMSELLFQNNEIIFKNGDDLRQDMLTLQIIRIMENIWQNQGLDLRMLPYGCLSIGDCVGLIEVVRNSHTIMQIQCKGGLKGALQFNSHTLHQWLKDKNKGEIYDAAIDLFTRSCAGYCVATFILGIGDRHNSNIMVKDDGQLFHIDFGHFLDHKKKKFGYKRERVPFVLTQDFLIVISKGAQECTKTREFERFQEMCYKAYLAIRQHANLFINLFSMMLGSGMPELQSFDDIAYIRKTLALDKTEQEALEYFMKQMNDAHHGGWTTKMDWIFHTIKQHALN

T1 sequence (P42336 whole entry, canonical isoform): as the sequence (P42336 whole entry M772A, canonical isoform) above, with A772M counted along it
Phosphatidylinositol 4,5-bisphosphate 3-kinase catalytic subunit alpha isoform (Homo sapiens, UniProt P42336, M772A), sequence (P42336 whole entry M772A, canonical isoform): as the sequence (P42336 whole entry M772A, canonical isoform) above
Phosphatidylinositol 4,5-bisphosphate 3-kinase catalytic subunit alpha isoform (Homo sapiens, UniProt P42336, D810A), sequence (P42336 whole entry D810A, canonical isoform): as the sequence (P42336 whole entry M772A, canonical isoform) above, with A772M, D810A counted along it
Phosphatidylinositol 4,5-bisphosphate 3-kinase catalytic subunit alpha isoform (Homo sapiens), P42336 [D810A], sequence (P42336 whole entry D810A, canonical isoform): as the sequence (P42336 whole entry M772A, canonical isoform) above, with A772M, D810A counted along it
Phosphatidylinositol 4,5-bisphosphate 3-kinase catalytic subunit alpha isoform (Homo sapiens, UniProt P42336, Y836A), sequence (P42336 whole entry Y836A, canonical isoform): as the sequence (P42336 whole entry M772A, canonical isoform) above, with A772M, Y836A counted along it
Phosphatidylinositol 4,5-bisphosphate 3-kinase catalytic subunit alpha isoform (Homo sapiens), P42336 [Y836A], sequence (P42336 whole entry Y836A, canonical isoform): as the sequence (P42336 whole entry M772A, canonical isoform) above, with A772M, Y836A counted along it

| SMILES | IC50 [1] | further results |
| --- | --- | --- |
| Oc1cc(Br)cc(-c2nc(N3CCOCC3)c3oc4ncccc4c3n2)c1 | 1210 nM | – |
| Nc1cc(O)cc(-c2nc(N3CCOCC3)c3oc4ncccc4c3n2)c1 | 20.6 nM | – |
| Oc1cc(F)cc(-c2nc(N3CCOCC3)c3oc4ncccc4c3n2)c1 | 40.9 nM | – |
| Oc1cc(Cl)cc(-c2nc(N3CCOCC3)c3oc4ncccc4c3n2)c1 | 990 nM | – |
| O=[N+]([O-])c1cc(O)cc(-c2nc(N3CCOCC3)c3oc4ncccc4c3n2)c1 | > 10000 nM | – |
| Oc1cc(-c2nc(N3CCOCC3)c3oc4ncccc4c3n2)cc(C(F)(F)F)c1 | > 10000 nM | – |
| Oc1cc(O)cc(-c2nc(N3CCOCC3)c3oc4ncccc4c3n2)c1 | 5.9 nM | IC50 [2]: 140 nM; IC50 [3]: 53.4 nM; IC50 [4]: 61.3 nM; Ratio IC50 [5]: 1.2; Ratio IC50 [6]: 3; Ratio IC50 [7]: 5.7; Ratio IC50 [8]: 19.4 |
| Cc1cc(O)cc(-c2nc(N3CCOCC3)c3oc4ncccc4c3n2)c1 | > 10000 nM | – |
